These results are taken from ChEMBL document CHEMBL1153266, “Synthesis and biological activity of anticoccidial agents: 2,3-diarylindoles” (Bioorg Med Chem Lett, 2009).

The source made the active and inactive calls. The calls are words filed in the database; no cut-off is given here.

Experiment [1] has as its target cGMP-dependent protein kinase (Eimeria tenella, UniProt Q8MMZ8). Briefly: Inhibition of Eimeria tenella parasite-specific cGMP-dependent protein kinase.
For experiment [2], the system named is Eimeria tenella. The experiment can be described thus: Antiparasitic activity against Eimeria tenella at 50 ppm administered orally through feed after 7 days. The class given is functional. A digest of the protocol: (§1)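 Each compound was given orally in the feed, and its anticoccidial activity was ranked in a seven-day efficacy model. Each Eimeria species got its own quantitative measure.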

For experiment [3], the system named is Eimeria acervulina. Briefly: Antiparasitic activity against Eimeria acervulina at 50 ppm administered orally through feed after 7 days. Format: functional. In short, it runs like this:
as §1

Experiment [4] has as its system Eimeria mitis. The experiment can be described thus: Antiparasitic activity against Eimeria mitis at 50 ppm administered orally through feed after 7 days. Format: functional. In short, it runs like this: as §1
The test system of experiment [5] is Eimeria maxima. The experiment can be described thus: Antiparasitic activity against Eimeria maxima at 50 ppm administered orally through feed after 7 days. The class given is functional. A digest of the protocol:
as §1

Experiment [6] has as its system Eimeria tenella. Briefly: Antiparasitic activity against Eimeria tenella at 6 ppm administered orally through feed after 7 days. The class given is functional. In short, it runs like this:
as §1

The subject of experiment [7] is Eimeria acervulina. Briefly: Antiparasitic activity against Eimeria acervulina at 6 ppm administered orally through feed after 7 days. Format: functional. In short, it runs like this:
as §1

The subject of experiment [8] is Eimeria mitis. Briefly: Antiparasitic activity against Eimeria mitis at 6 ppm administered orally through feed after 7 days. Format: functional. In short, it runs like this:
as §1

Experiment [9] deals with Eimeria maxima. Briefly: Antiparasitic activity against Eimeria maxima at 6 ppm administered orally through feed after 7 days. The class given is functional. A digest of the protocol: as §1

cGMP-dependent protein kinase, sequence (Q8MMZ8 whole entry): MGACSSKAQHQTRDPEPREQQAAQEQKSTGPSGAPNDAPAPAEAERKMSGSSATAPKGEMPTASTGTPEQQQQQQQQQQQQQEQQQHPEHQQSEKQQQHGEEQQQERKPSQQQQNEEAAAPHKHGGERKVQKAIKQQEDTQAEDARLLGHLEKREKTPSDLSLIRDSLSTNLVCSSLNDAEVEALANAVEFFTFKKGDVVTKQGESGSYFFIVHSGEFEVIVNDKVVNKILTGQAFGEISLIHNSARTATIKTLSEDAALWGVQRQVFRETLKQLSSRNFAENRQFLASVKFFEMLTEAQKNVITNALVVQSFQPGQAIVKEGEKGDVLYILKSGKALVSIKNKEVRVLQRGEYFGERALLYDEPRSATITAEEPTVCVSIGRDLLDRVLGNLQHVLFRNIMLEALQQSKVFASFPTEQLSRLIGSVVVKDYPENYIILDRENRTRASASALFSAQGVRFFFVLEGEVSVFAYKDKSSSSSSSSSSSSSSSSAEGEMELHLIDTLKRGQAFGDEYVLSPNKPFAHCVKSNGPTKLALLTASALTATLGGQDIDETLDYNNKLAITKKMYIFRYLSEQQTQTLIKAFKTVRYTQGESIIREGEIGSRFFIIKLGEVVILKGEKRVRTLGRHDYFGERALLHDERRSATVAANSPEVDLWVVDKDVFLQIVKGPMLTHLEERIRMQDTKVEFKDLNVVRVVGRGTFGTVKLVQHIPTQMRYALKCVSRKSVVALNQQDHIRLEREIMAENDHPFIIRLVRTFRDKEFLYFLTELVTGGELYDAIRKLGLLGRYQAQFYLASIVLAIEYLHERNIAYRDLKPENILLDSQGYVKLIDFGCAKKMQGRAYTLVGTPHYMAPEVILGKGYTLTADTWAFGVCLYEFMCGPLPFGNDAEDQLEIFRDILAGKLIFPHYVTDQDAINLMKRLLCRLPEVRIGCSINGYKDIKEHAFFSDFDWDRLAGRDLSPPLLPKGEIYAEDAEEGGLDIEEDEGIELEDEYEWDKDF

Usually IC50 stands for the concentration at which inhibition is half-maximal. A low value points to higher potency. Regarding `OCCN1CCC(c2ccc3c(-c4ccncc4)c(-c4ccc(F)cc4)[nH]c3c2)CC1`, the IC50 in [1] stood at 0.1 nM. Moreover, the Activity with Eimeria tenella [2] is on record as 50%; in the experiment with Eimeria acervulina [3], 80%; in the experiment with Eimeria mitis [4], 80%; with Eimeria maxima [5], below 50%.
Turning to `CN1CCC(c2ccn3c(-c4ccnc(N)n4)c(-c4ccc(F)cc4)nc3c2)CC1`, the Activity in the experiment on Eimeria tenella [6] stood at 100%; in the experiment on Eimeria acervulina [7] it was 80%; in the experiment on Eimeria mitis [8] it was 80%; with Eimeria maxima [9], 100%.
For the compound `CN1CCN(c2ccc3c(-c4ccncc4)c(-c4ccc(F)cc4)[nH]c3c2)CC1`, the Activity in the experiment with Eimeria tenella [2], in the experiment with Eimeria acervulina [3] and with Eimeria mitis [4] was below 50% in each case.
In experiment [1], `CN1CC(c2ccc3c(-c4ccncc4)c(-c4ccc(F)cc4)[nH]c3c2)C1` yielded an IC50 of 0.62 nM. The Activity with Eimeria tenella [2] is 50%; in the experiment with Eimeria acervulina [3], below 50%; with Eimeria mitis [4] it was below 50%.
In experiment [1], `CN1CCC(c2ccc3c(-c4ccncc4)c(-c4ccc(F)cc4)[nH]c3c2)CC1` displayed an IC50 of 0.15 nM. Also, the Activity came out at 50% in the experiment with Eimeria tenella [2], 99% with Eimeria acervulina [3], 99% with Eimeria mitis [4] and 50% in the experiment on Eimeria maxima [5].
Turning to `Fc1ccc(-c2[nH]c3cc(C4CCNCC4)ccc3c2-c2ccncn2)cc1`, in experiment [1], it took 0.65 nM to reach half-maximal inhibition (IC50). Further, the Activity with Eimeria tenella [2], with Eimeria acervulina [3], in the experiment with Eimeria mitis [4] and in the experiment with Eimeria maxima [5] was below 50% throughout.
`Nc1nccc(-c2c(-c3ccc(F)cc3)[nH]c3cc(C4CCNCC4)ccc23)n1`: the IC50 in experiment [1] stood at 0.21 nM. Moreover, the Activity with Eimeria tenella [2], with Eimeria acervulina [3] and in the experiment with Eimeria maxima [5] was below 50% in each case.
Consider `CN1CCN(Cc2ccc3c(-c4ccncc4)c(-c4ccc(F)cc4)[nH]c3c2)CC1`, for which half-maximal inhibition in experiment [1] (IC50) was put at 8.9 nM. Moreover, the Activity is reported as 80% in the experiment with Eimeria tenella [2], below 50% in the experiment on Eimeria acervulina [3] and below 50% with Eimeria mitis [4].
As for `Fc1ccc(-c2[nH]c3cc(N4CCOCC4)ccc3c2-c2ccncc2)cc1`, in experiment [1], half-maximal inhibition (IC50) was put at 9.2 nM. The Activity with Eimeria tenella [2] is 50%; in the experiment with Eimeria acervulina [3], below 50%; in the experiment on Eimeria mitis [4] it was below 50%.
In [1], `CN1CCC(c2ccc3c(-c4ccnc(N)n4)c(-c4ccc(F)cc4)[nH]c3c2)CC1` gave an IC50 of 0.22 nM. In addition, the Activity was 80% with Eimeria tenella [2], below 50% in the experiment on Eimeria acervulina [3] and below 50% in the experiment with Eimeria maxima [5].
On to `Nc1nccc(-c2c(-c3ccc(F)cc3)[nH]c3cc(C4CCN(CCO)CC4)ccc23)n1`, for which half-maximal inhibition in experiment [1] (IC50) required 0.3 nM. The Activity with Eimeria tenella [2], in the experiment with Eimeria acervulina [3] and in the experiment with Eimeria maxima [5] was below 50% in each case.
In turn, `CN1CCC(c2ccc3c(-c4ccncn4)c(-c4ccc(F)cc4)[nH]c3c2)CC1` gave an IC50 in [1] of 0.4 nM. Moreover, the Activity was below 50% with Eimeria tenella [2], 99% in the experiment with Eimeria acervulina [3], 50% in the experiment on Eimeria mitis [4] and below 50% with Eimeria maxima [5].
In [1], `CCN1CCC(c2ccc3c(-c4ccncc4)c(-c4ccc(F)cc4)[nH]c3c2)CC1` gave an IC50 of 0.16 nM. The Activity is on record as 50% in the experiment on Eimeria tenella [2], below 50% in the experiment on Eimeria acervulina [3], 80% in the experiment with Eimeria mitis [4] and 80% in the experiment with Eimeria maxima [5].
In [1], `CN1CCN(C(=O)c2ccc3[nH]c(-c4ccc(F)cc4)c(-c4ccncc4)c3c2)CC1` returned an IC50 of 12.7 nM. The Activity in the experiment with Eimeria tenella [2] is recorded as 80%; in the experiment with Eimeria acervulina [3] it was below 50%. The outcome with Eimeria mitis [4] was inactive.
In [1], `OCCN1CCC(c2ccc3c(-c4ccncn4)c(-c4ccc(F)cc4)[nH]c3c2)CC1` displayed an IC50 of 0.8 nM. In addition, the Activity with Eimeria tenella [2] is given as 99%; in the experiment with Eimeria acervulina [3], 50%; in the experiment on Eimeria mitis [4], 100%; in the experiment with Eimeria maxima [5], below 50%.
Take `Fc1ccc(-c2[nH]c3cc(C4CCNCC4)ccc3c2-c2ccncc2)cc1`: 0.15 nM corresponded to half-maximal inhibition in experiment [1] (IC50). In addition, the Activity in the experiment on Eimeria tenella [2], in the experiment on Eimeria acervulina [3], in the experiment with Eimeria mitis [4] and in the experiment with Eimeria maxima [5] was below 50% in each case.
`CN1CCC(Cc2ccc3c(-c4ccncc4)c(-c4ccc(F)cc4)[nH]c3c2)CC1`: in experiment [1], the IC50 was found to be 1.6 nM. Also, the Activity with Eimeria tenella [2] is on record as below 50%; with Eimeria acervulina [3], below 50%; in the experiment on Eimeria mitis [4], 50%.
